How the values were obtained:
Mus musculus [1] = experiment: Compound was tested for antitumor activity against the L1210 leukemia in mice at dose of 250 mg/kg intraperitoneally per day; type: functional; conditions: route intraperitoneal
Method in brief: (§1)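 L1210 leukemia: young C57BL/6 × DBA/2 F1 male mice, about 20 g, 10 per group, inoculated ip with 1 × 10^6 leukemia cells on day 0. Drug given in 0.9% NaCl ip once daily for 7 days starting day 1. Read-out is %T/C = median survival time of treated/control × 100; weight change averaged between days 1 and 5.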

Don [2] = experiment: Growth inhibition of Don-6 cell lines at 1.0 mM concentration; type: functional; conditions: Cricetulus griseus
Method in brief: (§2)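 YT-nu (human neuroblastoma) or Don-6 (Chinese hamster fibroblast) cells in McCoy's 5A with 15% FCS, attached 24 h. Washed, then exposed 1 h at 37 °C to drug at 1 or 0.1 mM in Hanks' BSS. Grown 48 h more in medium, trypsinized and Coulter-counted. % growth inhibition relative to parallel drug-free controls.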

YT-NU [3] = experiment: Growth inhibition of YT-nu cell lines at 1.0 mM concentration; type: functional; conditions: Homo sapiens; method in brief: as §2
Mus musculus [4] = experiment: Compound was tested for antitumor activity against the L1210 leukemia in mice at dose of 150(mg/kg)/day intraperitoneally per day; type: functional
Method in brief: (§3)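 Male C57BL/6 × DBA/2 F1 mice, about 20 g, 10 per group, inoculated ip with 1 × 10^6 L1210 cells on day 0. From day 1, drug in 0.9% NaCl given ip once daily for 7 days. Weight change recorded between days 1 and 5. Activity expressed as %T/C = median survival time of treated over control × 100.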

[5] = tested on: YT-nu neuroblastoma (Homo sapiens); experiment: Compound was tested for growth inhibition of YT-nu cell lines at 0.1 mM concentration
[6] = tested on: Don-6 fibroblast (Cricetulus griseus); experiment: Compound was tested for growth inhibition of Don-6 cell lines at 0.1 mM concentration
Mus musculus [7] = experiment: Compound was tested for antitumor activity against the L1210 leukemia in mice at dose of 100(mg/kg)/day intraperitoneally per day; type: functional; method in brief: as §3
Mus musculus [8] = experiment: Compound was tested for antitumor activity against the L1210 leukemia in mice at dose of 500(mg/kg)/day intraperitoneally per day; type: functional; method in brief: as §1
Mus musculus [9] = experiment: Compound was tested for antitumor activity against the L1210 leukemia in mice at dose of 500 mg/kg intraperitoneally per day; type: functional; conditions: route intraperitoneal; method in brief: as §1
Mus musculus [10] = experiment: Compound was tested for antitumor activity against the B-16 melanoma in mice at dose of 1000 mg/kg/day intraperitoneally per day; type: functional; conditions: route intraperitoneal
Mus musculus [11] = experiment: Compound was tested for antitumor activity against the L1210 leukemia in mice at dose of 1000 mg/kg/day intraperitoneally per day; type: functional; conditions: route intraperitoneal
Mus musculus [12] = experiment: Compound was tested for antitumor activity against the B-16 melanoma in mice at dose of 500(mg/kg)/day intraperitoneally per day; type: functional
Method in brief: as §1, with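 “B-16 melanoma: young” for “L1210 leukemia: young”, “with 5” for “with 1”, “10^6 melanoma” for “10^6 leukemia”, “for 12” for “for 7”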

Mus musculus [13] = experiment: Compound was tested for antitumor activity against the B-16 melanoma in mice at dose of 800(mg/kg)/day intraperitoneally per day; type: functional
Method in brief: as §1, with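 “B-16 melanoma: young” for “L1210 leukemia: young”, “with 5” for “with 1”, “10^6 melanoma” for “10^6 leukemia”, “for 12” for “for 7”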

Mus musculus [14] = experiment: Compound was tested for antitumor activity against the B-16 melanoma in mice at dose of 400(mg/kg)/day intraperitoneally per day; type: functional
Method in brief: as §1, with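 “B-16 melanoma: young” for “L1210 leukemia: young”, “with 5” for “with 1”, “10^6 melanoma” for “10^6 leukemia”, “for 12” for “for 7”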

YT-NU [15] = experiment: Compound was tested for growth inhibition of YT-nu cell lines at 0.1 mM concentration; type: functional; conditions: Homo sapiens; method in brief: as §2
Mus musculus [16] = experiment: Compound was tested for antitumor activity against the L1210 leukemia in mice at dose of 800(mg/kg)/day intraperitoneally per day; type: functional; method in brief: as §1
Don [17] = experiment: Compound was tested for growth inhibition of Don-6 cell lines at 0.1 mM concentration; type: functional; conditions: Cricetulus griseus; method in brief: as §2
Mus musculus [18] = experiment: Compound was tested for antitumor activity against the L1210 leukemia in mice at dose of 400(mg/kg)/day intraperitoneally per day; type: functional; method in brief: as §1
Mus musculus [19] = experiment: Compound was tested for antitumor activity against the B-16 melanoma in mice at dose of 100(mg/kg)/day intraperitoneally per day; type: functional
Method in brief: as §1, with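 “B-16 melanoma: young” for “L1210 leukemia: young”, “with 5” for “with 1”, “10^6 melanoma” for “10^6 leukemia”, “for 12” for “for 7”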

Mus musculus [20] = experiment: Compound was tested for antitumor activity against the L1210 leukemia in mice at dose of 300(mg/kg)/day intraperitoneally per day; type: functional; method in brief: as §1
Mus musculus [21] = experiment: Compound was tested for antitumor activity against the B-16 melanoma in mice at dose of 300(mg/kg)/day intraperitoneally per day; type: functional
Method in brief: as §1, with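 “B-16 melanoma: young” for “L1210 leukemia: young”, “with 5” for “with 1”, “10^6 melanoma” for “10^6 leukemia”, “for 12” for “for 7”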

`NC(CSc1ccc(O)cc1)C(=O)O` (centres undefined) was tested, and the T/C (Mus musculus [1]) was 100%, the Weight change (Mus musculus [1]) was 3 g and the inhibition at 1000 µM (Don [2]) was 5%. It also gave an inhibition at 1000 µM (YT-NU [3]) of 36%.

Compound `Cl.Cl.NCCSc1cc(CCN)cc(O)c1O` has a T/C (Mus musculus [4]) of 88%, a Weight change (Mus musculus [4]) of -2.1 g and an inhibition at 100 µM [5] of 48%. The inhibition at 100 µM [6] was 73%, the T/C (Mus musculus [7]) was 100% and the Weight change (Mus musculus [7]) was 1.1 g. It also gave an inhibition at 1000 µM (Don [2]) of 83% and an inhibition at 1000 µM (YT-NU [3]) of 65%.

For `NC(CSc1ccccc1O)C(=O)O` (centres undefined), the inhibition at 1000 µM (Don [2]) was 5% and the inhibition at 1000 µM (YT-NU [3]) was 51%.

Work on `NC(CSc1cc(CC(N)C(=O)O)cc(O)c1O)C(=O)O` (centres undefined) yielded a T/C (Mus musculus [8]) of 131%, a Weight change (Mus musculus [9]) of 1.7 g and a T/C (Mus musculus [10]) of 127%. For the same compound, the Weight change (Mus musculus [10]) was 2.1 g, the T/C (Mus musculus [11]) was 150% and the Weight change (Mus musculus [11]) was 1.7 g. For the same compound, the inhibition at 1000 µM (Don [2]) was 11%, the inhibition at 1000 µM (YT-NU [3]) was 59% and the T/C (Mus musculus [12]) was 108%. For the same compound, the Weight change (Mus musculus [12]) was 2.6 g.

In the case of `Cc1cc(O)c(O)c(SCC(N)C(=O)O)c1` (centres undefined), the T/C (Mus musculus [13]) is reported as 126%, the Weight change (Mus musculus [13]) is reported as -0.4 g and the T/C (Mus musculus [14]) is reported as 100%. For the same compound, the Weight change (Mus musculus [14]) was 0.7 g, the inhibition at 100 µM (YT-NU [15]) was 44% and the T/C (Mus musculus [16]) was 143%. It also gave a Weight change (Mus musculus [16]) of 0.5 g, an inhibition at 1000 µM (Don [2]) of 82% and an inhibition at 1000 µM (YT-NU [3]) of 84%. For the same compound, the inhibition at 100 µM (Don [17]) was 25%, the T/C (Mus musculus [18]) was 143% and the Weight change (Mus musculus [18]) was 1.6 g.

With `NC(CSc1cc(CC(N)C(=O)O)c(SCC(N)C(=O)O)c(O)c1O)C(=O)O` (centres undefined) the inhibition at 1000 µM (Don [2]) was 44% and the inhibition at 1000 µM (YT-NU [3]) was 56%.

`NCCc1ccc(O)c(O)c1` [DOPAMINE] was tested, and the inhibition at 1000 µM (Don [2]) was 30% and the inhibition at 1000 µM (YT-NU [3]) was 40%.

Work on `NC(CSc1ccc(O)c(O)c1)C(=O)O` (centres undefined) yielded a T/C (Mus musculus [8]) of 150%, a Weight change (Mus musculus [8]) of -1 g and a T/C (Mus musculus [19]) of 109%. For the same compound, the Weight change (Mus musculus [19]) was 1.8 g, the inhibition at 100 µM (YT-NU [15]) was 71% and the T/C (Mus musculus [20]) was 138%. The Weight change (Mus musculus [20]) was 0.5 g, the T/C (Mus musculus [7]) was 113% and the Weight change (Mus musculus [7]) was 1.4 g. For the same compound, the inhibition at 1000 µM (Don [2]) was 81%, the inhibition at 1000 µM (YT-NU [3]) was 76% and the T/C (Mus musculus [12]) was 95%. It also gave a Weight change (Mus musculus [12]) of -1.5 g, a T/C (Mus musculus [21]) of 114% and a Weight change (Mus musculus [21]) of -1.3 g. It also gave an inhibition at 100 µM (Don [17]) of 69%.

Compound `NC(CSc1nc(CC(N)C(=O)O)c[nH]1)C(=O)O` (centres undefined) has an inhibition at 1000 µM (Don [2]) of 0% and an inhibition at 1000 µM (YT-NU [3]) of 7%.

`Cc1ccc(O)c(O)c1` was tested, and the inhibition at 100 µM [5] was 48%, the inhibition at 100 µM [6] was 33% and the inhibition at 1000 µM (Don [2]) was 76%. It also gave an inhibition at 1000 µM (YT-NU [3]) of 93%.

Work on `NC(CSc1ccc(SCC(N)C(=O)O)c(O)c1O)C(=O)O` (centres undefined) yielded an inhibition at 1000 µM (Don [2]) of 30% and an inhibition at 1000 µM (YT-NU [3]) of 40%.

`NC(CSc1cc(O)c(O)cc1CC(N)C(=O)O)C(=O)O` (centres undefined) gave an inhibition at 1000 µM (Don [2]) of 41% and an inhibition at 1000 µM (YT-NU [3]) of 61%.

Work on `NC(CSc1c(CC(N)C(=O)O)ccc(O)c1O)C(=O)O` (centres undefined) yielded an inhibition at 1000 µM (Don [2]) of 0% and an inhibition at 1000 µM (YT-NU [3]) of 35%.

`NC(CSc1cc(CC(N)C(=O)O)ccc1O)C(=O)O` (centres undefined) was tested, and the inhibition at 1000 µM (Don [2]) was 5% and the inhibition at 1000 µM (YT-NU [3]) was 7%.

Compound `NC(CSc1cccc(O)c1O)C(=O)O` (centres undefined) has an inhibition at 1000 µM (Don [2]) of 32% and an inhibition at 1000 µM (YT-NU [3]) of 20%.

Work on `N[C@@H](Cc1ccc(O)c(O)c1)C(=O)O` [LEVODOPA] yielded an inhibition at 1000 µM (Don [2]) of 6% and an inhibition at 1000 µM (YT-NU [3]) of 24%.

From ChEMBL document CHEMBL1121845, “Synthesis and antitumor activity of cysteinyl-3,4-dihydroxyphenylalanines and related compounds” (1981)
